Like-named read-outs stand apart in the source and are kept apart here. Marks after values point to notes of the source that are not given here.
Legend:
[1] = cited from earlier work; for AUC decrease: coadministration of itraconazole
[2] = day 28, observed, cited from earlier work; for AUC(0–24 h) / Cmin: GM (CV%); for Cmax: GM (CV%; 90% CI)
[3] = biological target: T1, CYP2C9 (Homo sapiens, UniProt P11712); format: in vitro ADME
Outline: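 Genotype-specific hepatic intrinsic clearance (CLint,h) was back-calculated from population PK total plasma clearance for each CYP2C9 genotype (*1/*1, *1/*2, *1/*3, *2/*2, *2/*3, *3/*3). Clearance was assumed to be entirely CYP-mediated hepatic metabolism, with purely passive hepatocyte uptake. CLint,h was split across CYP2C9, 3A4, 2B6, 2C8 and 2C19 by in vitro phenotyping fm. fu(mic) was set to 1. Values served as SimCYP PBPK inputs.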

[4] = cited from earlier work; for t1/2 / AUCinf / Cmax / Tmax: observed; for t1/2: GM (CV%); for AUCinf / Cmax: GM (CV%; 90% CI); for Tmax: median (range)
[5] = biological target: CYP2C19 (Homo sapiens, UniProt P33261); assay: Enzyme phenotyping, intrinsic clearance by retrograde calculation; format: in vitro ADME
CYP2C19, sequence (P33261 whole entry): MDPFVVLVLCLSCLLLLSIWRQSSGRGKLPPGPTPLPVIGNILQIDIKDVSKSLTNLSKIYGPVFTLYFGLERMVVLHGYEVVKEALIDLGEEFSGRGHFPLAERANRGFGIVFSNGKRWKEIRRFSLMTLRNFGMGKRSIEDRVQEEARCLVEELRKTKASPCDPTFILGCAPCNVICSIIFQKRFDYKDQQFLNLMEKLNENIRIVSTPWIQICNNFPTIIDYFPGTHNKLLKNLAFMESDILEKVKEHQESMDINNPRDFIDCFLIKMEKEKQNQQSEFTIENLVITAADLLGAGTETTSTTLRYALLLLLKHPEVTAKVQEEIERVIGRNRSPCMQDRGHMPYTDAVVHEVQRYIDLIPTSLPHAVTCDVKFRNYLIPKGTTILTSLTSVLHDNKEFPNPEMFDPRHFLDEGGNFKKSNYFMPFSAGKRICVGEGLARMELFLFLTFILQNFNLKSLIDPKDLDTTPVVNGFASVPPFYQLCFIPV

[6] = biological target: T2, CYP2C8 (Homo sapiens, UniProt P10632); assay: as above; format: in vitro ADME
T2 sequence (P10632 1-490): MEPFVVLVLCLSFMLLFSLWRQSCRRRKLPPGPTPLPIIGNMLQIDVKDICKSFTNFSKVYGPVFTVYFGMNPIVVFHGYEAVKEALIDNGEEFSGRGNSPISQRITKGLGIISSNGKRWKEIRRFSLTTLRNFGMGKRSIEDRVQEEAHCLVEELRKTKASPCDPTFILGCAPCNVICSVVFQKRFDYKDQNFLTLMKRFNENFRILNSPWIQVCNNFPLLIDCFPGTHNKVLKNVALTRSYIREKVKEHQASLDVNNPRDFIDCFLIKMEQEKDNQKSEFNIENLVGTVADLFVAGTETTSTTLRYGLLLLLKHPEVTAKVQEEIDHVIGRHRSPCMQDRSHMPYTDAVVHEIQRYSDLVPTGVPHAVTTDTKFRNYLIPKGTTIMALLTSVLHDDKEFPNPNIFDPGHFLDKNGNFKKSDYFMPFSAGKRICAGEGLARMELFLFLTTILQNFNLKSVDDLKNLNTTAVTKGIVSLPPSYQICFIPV

[7] = biological target: T1, CYP2C9; conditions: cited from earlier work
[8] = cited from earlier work
[9] = observed, ref Novartis data on file, cited from earlier work; for AUCinf / Cmax / t1/2: GM (CV%; range)
[10] = biological target: CYP3A4 (Homo sapiens, UniProt P08684); assay: Enzyme phenotyping, intrinsic clearance by retrograde calculation; format: in vitro ADME
CYP3A4, sequence (P08684 whole entry): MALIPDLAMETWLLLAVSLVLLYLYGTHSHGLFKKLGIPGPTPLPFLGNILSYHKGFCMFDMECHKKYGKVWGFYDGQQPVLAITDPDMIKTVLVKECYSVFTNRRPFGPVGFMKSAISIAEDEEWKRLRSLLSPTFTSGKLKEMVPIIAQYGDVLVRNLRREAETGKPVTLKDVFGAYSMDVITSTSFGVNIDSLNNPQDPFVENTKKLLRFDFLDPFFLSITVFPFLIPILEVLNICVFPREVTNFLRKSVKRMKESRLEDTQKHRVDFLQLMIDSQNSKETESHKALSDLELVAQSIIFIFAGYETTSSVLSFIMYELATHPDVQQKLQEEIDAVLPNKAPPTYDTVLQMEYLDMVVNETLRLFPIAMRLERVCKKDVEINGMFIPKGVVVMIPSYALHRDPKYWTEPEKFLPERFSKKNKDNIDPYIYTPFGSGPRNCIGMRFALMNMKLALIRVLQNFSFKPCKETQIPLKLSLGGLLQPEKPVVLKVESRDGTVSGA

[11] = coadministration of rifampin, CYP2C9*1/*1
[12] = coadministration with fluconazole, CYP2C9*1/*1
[13] = 0.3 mg solution p.o. single dose
[14] = 2.5 mg capsule p.o. single dose
[15] = 2.5 mg solution p.o. single dose
[16] = 17.5 mg capsule p.o. single dose

T1 sequence (P11712 whole entry): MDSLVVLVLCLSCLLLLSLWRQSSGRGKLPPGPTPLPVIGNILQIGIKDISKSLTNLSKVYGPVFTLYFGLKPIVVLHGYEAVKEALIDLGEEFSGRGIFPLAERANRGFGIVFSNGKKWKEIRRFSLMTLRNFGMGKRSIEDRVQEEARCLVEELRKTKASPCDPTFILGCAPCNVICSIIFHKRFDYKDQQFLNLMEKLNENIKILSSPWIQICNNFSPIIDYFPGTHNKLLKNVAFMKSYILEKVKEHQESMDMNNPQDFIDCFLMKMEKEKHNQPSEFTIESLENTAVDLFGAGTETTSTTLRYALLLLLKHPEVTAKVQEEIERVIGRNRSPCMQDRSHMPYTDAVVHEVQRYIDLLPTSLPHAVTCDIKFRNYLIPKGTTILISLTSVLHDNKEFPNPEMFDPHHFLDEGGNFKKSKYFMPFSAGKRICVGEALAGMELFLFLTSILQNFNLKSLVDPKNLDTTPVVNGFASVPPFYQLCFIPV

In the case of `CCc1cc(/C(C)=N/OCc2ccc(C3CCCCC3)c(C(F)(F)F)c2)ccc1CN1CC(C(=O)O)C1` [siponimod], the AUC decrease ([1]; CYP2C9*1/*2) is given as 9–10%, the AUC decrease ([1]; CYP2C9*1/*3) is given as 24% and the AUC reduction [1, 11] is given as 57%. The Cmax reduction [1, 11] was 45%, the AUC increase [1, 12] was “increased approximately two fold” and the Cmax increase [1, 12] was ~ 10%. The “AUC(0–24 h)” value ([2]; 0.3 mg solution p.o. q.d.) was 97.9 (19) ng·hour/mL, the Cmin ([2]; 0.3 mg solution p.o. q.d.) was 2.83 (27) ng/mL and the Cmax ([2]; 0.3 mg solution p.o. q.d.) was 5.13 (16; 4.76–5.86) ng/mL. The “AUC(0–24 h)” value ([2]; 1 mg solution p.o. q.d.) was 282 (16) ng·hour/mL, the Cmin ([2]; 1 mg solution p.o. q.d.) was 7.74 (20) ng/mL and the Cmax ([2]; 1 mg solution p.o. q.d.) was 14.9 (10; 14.0–15.9) ng/mL. For the same molecule, the “AUC(0–24 h)” value ([2]; 2.5 mg capsule p.o. q.d.) was 692 (45) ng·hour/mL, the Cmin ([2]; 2.5 mg capsule p.o. q.d.) was 15.2 (120) ng/mL and the Cmax ([2]; 2.5 mg capsule p.o. q.d.) was 38.3 (37; 29.1–47.4) ng/mL. For the same molecule, the “AUC(0–24 h)” value ([2]; 10 mg capsule p.o. q.d.) was 2,580 (24) ng·hour/mL, the Cmin ([2]; 10 mg capsule p.o. q.d.) was 70.6 (29) ng/mL and the Cmax ([2]; 10 mg capsule p.o. q.d.) was 147 (24; 126–168) ng/mL. For the same molecule, the “AUC(0–24 h)” value ([2]; 20 mg capsule p.o. q.d.) was 6,370 (23) ng·hour/mL, the Cmin ([2]; 20 mg capsule p.o. q.d.) was 166 (88) ng/mL and the Cmax ([2]; 20 mg capsule p.o. q.d.) was 359 (17; 325–394) ng/mL. It also gave a fmCYP2C9 ([3]; CYP2C9*1/*1) of 0.804, a fmCYP2C9 ([3]; CYP2C9*1/*2) of 0.788 and a fmCYP2C9 ([3]; CYP2C9*1/*3) of 0.678. The fmCYP2C9 ([3]; CYP2C9*2/*2) was 0.727, the fmCYP2C9 ([3]; CYP2C9*2/*3) was 0.616 and the t1/2 [4, 13] was 33.21 (28) h. For the same molecule, the AUCinf [4, 13] was 89.3 (20; 79.2–99.4) ng·hour/mL, the Cmax [4, 13] was 2.26 (6; 2.17–2.34) ng/mL and the Tmax [4, 13] was 5 (4.00–8.00) h. The t1/2 ([4]; 1 mg solution p.o. single dose) was 45.7 (26) h, the AUCinf ([4]; 1 mg solution p.o. single dose) was 349 (28; 292–406) ng·hour/mL and the Cmax ([4]; 1 mg solution p.o. single dose) was 7.43 (42; 5.37–9.50) ng/mL. For the same molecule, the Tmax ([4]; 1 mg solution p.o. single dose) was 5 (4.00–15.7) h, the t1/2 [4, 14] was 29.3 (17) h and the AUCinf [4, 14] was 745 (25; 632–858) ng·hour/mL. For the same molecule, the Cmax [4, 14] was 19.3 (19; 17.1–21.5) ng/mL, the Tmax [4, 14] was 6 (4.00–8.00) h and the t1/2 [4, 15] was 27.0 (22) h. For the same molecule, the AUCinf [4, 15] was 766 (36; 598–935) ng·hour/mL, the Cmax [4, 15] was 21.9 (35; 16.7–27.0) ng/mL and the Tmax [4, 15] was 4 (3.00–8.00) h. The t1/2 ([4]; 5 mg capsule p.o. single dose) was 31.3 (19) h, the AUCinf ([4]; 5 mg capsule p.o. single dose) was 1,260 (20; 1,149–1,384) ng·hour/mL and the Cmax ([4]; 5 mg capsule p.o. single dose) was 38.5 (21; 33.5–41.5) ng/mL. The Tmax ([4]; 5 mg capsule p.o. single dose) was 3 (2.00–8.00) h, the t1/2 ([4]; 10 mg capsule p.o. single dose) was 32.0 (17) h and the AUCinf ([4]; 10 mg capsule p.o. single dose) was 2,710 (14; 2,507–2,915) ng·hour/mL. The Cmax ([4]; 10 mg capsule p.o. single dose) was 77.3 (25; 64.8–89.7) ng/mL, the Tmax ([4]; 10 mg capsule p.o. single dose) was 5 (3.82–16.0) h and the t1/2 [4, 16] was 42.3 (38) h. For the same molecule, the AUCinf [4, 16] was 4,230 (25; 3,666–4,792) ng·hour/mL, the Cmax [4, 16] was 111 (32; 93.7–128.4) ng/mL and the Tmax [4, 16] was 4 (2.00–8.00) h. For the same molecule, the t1/2 ([4]; 25 mg capsule p.o. single dose) was 47.7 (20) h, the AUCinf ([4]; 25 mg capsule p.o. single dose) was 8,140 (24; 6,987–9,302) ng·hour/mL and the Cmax ([4]; 25 mg capsule p.o. single dose) was 217 (29; 180–254) ng/mL. The Tmax ([4]; 25 mg capsule p.o. single dose) was 3.50 (1.50–12.0) h, the t1/2 ([4]; 75 mg capsule p.o. single dose) was 56.7 (12) h and the Cmax ([4]; 75 mg capsule p.o. single dose) was 491 (51; 346–637) ng/mL. For the same molecule, the Tmax ([4]; 75 mg capsule p.o. single dose) was 6 (2.00–24.00) h, the “elimination half‐life (t1/2), range” value [4] was 22 to 38 h and the “mean elimination half‐life (t1/2)” value [4] was ~ 30 hours. The fmCYP2C19 ([5]; fraction metabolized) was 0.001, the “CLint (CYP2C19)” value ([5]; retrograde calculator from CL 3.12 L/hour, fu(mic) set to 1) was 0.593 µL/min/pmol and the “CLint (CYP2C8)” value [6] was 2.941 µL/min/pmol. For the same molecule, the fmCYP2C8 ([6]; fraction metabolized) was 0.017, the “fraction metabolized via CYP2C9 (fm,CYP2C9)” value ([7]; in vitro phenotyping data) was 0.79 and the “contribution of CYP2C9 to metabolism” value ([7]; in vitro phenotyping, normalized to 100%) was 79.3%. For the same molecule, the “Fraction available from dosage form” value ([8]; based on amount of siponimod excreted to feces) was 0.91 ^c, the Absorption rate constant ([8]; estimated based on PopPK model, ref Novartis data on file) was 0.687 ^d 1/hour and the AUCinf ([9]; 0.25 mg i.v. single dose) was 80.1 (25.6; 47.7–125) ng·hour/mL. The Cmax ([9]; 0.25 mg i.v. single dose) was 3.22 (19; 1.88–3.81) ng/mL, the t1/2 ([9]; 0.25 mg i.v. single dose) was 27.4 (22.5; 20.1–47.7) h and the Tmax ([9]; 0.25 mg i.v. single dose, median (range)) was 2.92 (2.92–2.92) h. The AUCinf ([9]; 0.25 mg p.o. single dose) was 67.4 (26; 39.8–105) ng·hour/mL, the Cmax ([9]; 0.25 mg p.o. single dose) was 1.71 (24; 0.920–2.30) ng/mL and the t1/2 ([9]; 0.25 mg p.o. single dose) was 26.7 (22; 17.2–43.8) h. For the same molecule, the “CLint (CYP3A4)” value [10] was 5.607 µL/min/pmol, the fmCYP3A4 ([10]; CYP2C9*1/*1) was 0.175 and the fmCYP3A4 ([10]; CYP2C9*1/*2) was 0.189. The fmCYP3A4 ([10]; CYP2C9*1/*3) was 0.287, the fmCYP3A4 ([10]; CYP2C9*2/*2) was 0.244 and the fmCYP3A4 ([10]; CYP2C9*2/*3) was 0.343. The fmCYP3A4 ([10]; fraction metabolized) was 0.185.
